Source: PubChem
Only some compounds are listed: those with a hit (about 3.4% of all), similar ones and a draw of the others.
SIRT5 inh = blocks human SIRT5 desuccinylation of peptide; Purified SirT5, succinyl-peptide AMC, trypsin-coupled fluorescence; Q9NXA8; actives 1.1% (n = 330,000); inhibition, % at 15 µM; AID 652115; in the data active = inhibition above about 15%; inconclusive = no clear call, values can overlap the other calls
ERAP1 inh = ERAP1 (human) enzyme inhibition | actives 0.15% (n = 340,000) | AID 652197 | inhibition, % at 10.7 µM | recombinant ERAP1, Leu-AMC fluorescence, 60 min | Q9NZ08;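 active = mean replicate inhibition of at least 30%, or all replicates individually reaching that 30% level; inactive = mean below 30% and not every replicate reaching it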;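 also: 0% = neutral control wells and 100% = L-leucinethiol positive control wells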
rRNA inh HTS = inhibits bacterial ribosomal RNA function over humanized ribosomes; E. coli WT GFP vs humanized-ribosome RFP mutants, fluorescence, 24 h; hits give low values; DMSO median 0, no signal -100; GFP signal change (wild-type ribosome), % (no concentration beside the values); actives 1.6% (n = 350,000); AID 720706;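 active = significant combined selectivity score with lowered wild-type GFP, culture density cut under 30%, mutant RFP and density less affected; inactive = any of these conditions unmet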
S100A4 inh HTS = S100A4-myosin IIA interaction inhibition. P26447. S100A4/TAMRA-MyoIIA peptide fluorescence polarization. inhibition, % at 10.7 µM. actives 0.14% (n = 360,000);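 active = mean inhibition of at least 70% across replicates, with every replicate also reaching that level; inconclusive = mean inhibition reaches 70% but some replicates fall short; inactive = mean inhibition below 70%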
Target sequence (P26447 whole entry, looked up): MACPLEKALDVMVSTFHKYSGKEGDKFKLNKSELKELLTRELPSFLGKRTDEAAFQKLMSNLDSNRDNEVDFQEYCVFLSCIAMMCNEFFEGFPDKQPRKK
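Test system – S100A4 monomer (human) · Compound – single-point compound testing · Schedule – 5 min incubation before reading · Probe or stimulus – TAMRA-labelled myosin IIA heavy-chain peptide probe, 5 nM · Benchmarks – neutral control DMSO, positive control TFP · Medium – Calcium-containing HEPES buffer, pH 7.2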
MLL AF4-AF9 inh = MLL-AF4/AF9 protein interaction inhibition. inhibition, % at 10 µM. actives 0.47% (n = 350,000). AID 651704. P42568. AlphaScreen, biotin-AF4 peptide binding to FLAG-AF9;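 active = every replicate reaching a set inhibition limit, whatever the replicate mean, cut at about 25% in these data; inconclusive = mean inhibition reaches that limit but some replicates miss it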;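 also: 0% = plate neutral control median and 100% = total signal loss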
Target sequence (P42568 whole entry, looked up): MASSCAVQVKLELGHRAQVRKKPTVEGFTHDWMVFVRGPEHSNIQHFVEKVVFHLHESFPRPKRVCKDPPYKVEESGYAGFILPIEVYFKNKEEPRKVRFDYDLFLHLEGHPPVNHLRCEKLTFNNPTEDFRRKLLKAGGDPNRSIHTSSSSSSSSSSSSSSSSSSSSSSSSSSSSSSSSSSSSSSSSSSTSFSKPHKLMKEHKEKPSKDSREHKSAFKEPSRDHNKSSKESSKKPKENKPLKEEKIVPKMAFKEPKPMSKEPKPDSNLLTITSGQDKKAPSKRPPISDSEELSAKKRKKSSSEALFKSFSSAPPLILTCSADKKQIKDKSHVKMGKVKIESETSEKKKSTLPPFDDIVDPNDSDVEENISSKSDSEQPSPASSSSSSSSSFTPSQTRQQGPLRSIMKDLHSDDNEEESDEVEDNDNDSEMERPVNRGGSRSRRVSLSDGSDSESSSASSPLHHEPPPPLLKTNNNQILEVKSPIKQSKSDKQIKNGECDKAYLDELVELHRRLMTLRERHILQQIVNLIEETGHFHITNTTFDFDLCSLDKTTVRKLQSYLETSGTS
E-sel inducer = E-selectin induction on HUVECs | actives 0.37% (n = 260,000) | activation, % at 7.58 µM | P16581 | AID 686992 | HUVEC E-selectin immunofluorescence imaging; normalized: neutral wells 0, TNF-alpha wells 100;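 active = mean E-selectin-positive cell signal at least 10% of the positive control, reached in at least 60% of replicates, without over 20% cell loss; inconclusive = no rule given, readout overlaps actives, possibly toxicity-flagged; inactive = the rest, including those meeting only one limit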
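Material: HUVEC primary endothelial cells; Amount: 3,000 cells per well; Dosing: single concentration; Medium: EGM-2 growth medium on 0.1% gelatin-coated wells; Read-out basis: percent E-selectin-positive cells; Signal: immunofluorescence imaging; Control set: TNF-alpha, DMSO.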
Active calls of the source: *; u = inconclusive; x = no result given.

SMILES	SIRT5 inh	ERAP1 inh	rRNA inh HTS	S100A4 inh HTS	MLL AF4-AF9 inh	E-sel inducer
C[C@H]1CN([C@@H](C)CO)C(=O)c2ccccc2-c2ccccc2CO[C@H]1CN(C)Cc1cccc2c1OCCCO2	-0.7	-0.9	0.1	2.8	2.3	-0.3
C[C@@H]1CN([C@H](C)CO)C(=O)c2cc(NS(C)(=O)=O)ccc2O[C@@H]1CN(C)Cc1ccc(C(F)(F)F)cc1	-1.4	-0.1	-1.5	0.5	-14.0	110.3*
CC(=O)Nc1cccc(-c2ccnc3c2CC(C)(C(=O)Nc2cccc(C(F)(F)F)c2)O3)c1 (centres undefined)	2.9	-0.1	-10.3	7.9	-2.8	1.0
COc1cccc(C(=O)N2C[C@@H]3[C@H](c4ccccc42)[C@@H](CO)N3C(=O)c2ccc(F)cc2)c1	0.0	2.5	0.2	7.6	-4.7	0.0
Cc1ccc2c(c1)c1c(n2CC(O)Cn2c(C)nc3ccccc32)CCCC1 (centres undefined)	-0.6	6.9	-2.8	0.5	-1.3	69.3*
COc1ccc(NC(=O)CC2C(=O)N(Cc3ccco3)C(=S)N2C(C)C)cc1 (centres undefined)	-1.4	x	-8.8	2.9	-3.3	0.9
Cc1c(CC(Cl)(Cl)Cl)c2c(n1O)CC(C)(C)CC2=O	-3.4	-3.0	-31.6*	7.5	-1.5	-0.3
O=C(Nc1ccc2c(c1)[C@@H]1C[C@@H](CC(=O)N3CCCCC3)O[C@H](CO)[C@@H]1O2)C1CCOCC1	0.7	3.1	2.5	-3.4	-4.3	0.7
O=C(NCC[C@@H]1CC[C@H](NC(=O)C2CC2)[C@H](CO)O1)c1cc(Cl)cc(Cl)c1	38.4*	1.5	-3.0	8.6	-2.9	-0.3
CC(CNC(=O)CN1C(=O)CCSc2ccccc21)c1ccccc1 (centres undefined)	-3.7	-4.1	-2.2	-13.5	-0.6	0.0
O=C1CNC[C@H]2[C@@H](c3ccc(C4=CCCC4)cc3)[C@H](CO)N12	21.3*	-0.1	7.2	-3.2	-2.0	-0.1
COc1ccccc1S(=O)(=O)Nc1cc(S(=O)(=O)N2CCCCC2)ccc1N1CCOCC1	17.3*	-2.0	-27.9*	3.2	1.4	0.1
Cc1noc(C)c1NC(=O)N(C)C[C@@H]1Oc2ccc(NC(=O)Nc3ccc(F)cc3)cc2CC(=O)N([C@H](C)CO)C[C@H]1C	1.9	1.1	2.1	-28.2	-1.7	0.1
O=C(Nc1cccc2ccccc12)OCc1ccccc1	-4.4	-6.4	9.3	-3.9	-7.8	-0.1
CO[C@@H]1CN(C)C(=O)c2ccc(NC(=O)c3cnccn3)cc2OC[C@@H](C)NC[C@H]1C	15.4*	-3.8	1.8	9.8	-3.8	0.0
Cc1cc(C)cc(NC(=O)Cc2ccc(NC3=NC4CS(=O)(=O)CC4S3)cc2)c1 (centres undefined)	-4.5	5.9	7.6	-6.6	1.0	51.0*
C[C@@H]1CN([C@H](C)CO)C(=O)c2c(c3ccccc3n2C)-c2ccccc2CO[C@@H]1CN(C)Cc1cccc2c1OCCCO2	19.6*	-1.2	0.9	18.3	14.5	-4.2
CC(C)CC#Cc1ccc2c(c1)O[C@@H](CN(C)C(=O)NC1CCCC1)[C@@H](C)CN([C@@H](C)CO)S2(=O)=O	15.6*	3.6	-2.6	1.8	1.0	-0.4
C[C@@H]1CN([C@@H](C)CO)C(=O)Cc2cc(NC(=O)Nc3cccc4ccccc34)ccc2O[C@@H]1CN(C)Cc1ccc2c(c1)OCO2	-0.5	-4.5	-0.6	3.5	1.8	x
CCNC(=O)C[C@@H]1CC[C@H](NS(=O)(=O)c2ccc(C)cc2)[C@H](CO)O1	-0.5	0.6	0.2	12.1	0.2	0.1
C[C@H](CO)N1C[C@H](C)[C@H](CN(C)C(=O)Nc2cccc(F)c2)Oc2ncc(C3=CCCC3)cc2C1=O	-2.7	-1.2	-1.0	-8.4	-0.7	-0.3
O=C(O)CCCC(=O)Nc1ccccc1C(=O)N1CCOCC1	28.4*	-0.9	10.7	1.0	-3.5	-0.8
CCOC(=O)N1CCC(N(CCOC)C(=S)Nc2cccc(SC)c2)CC1	1.5	-1.1	-23.1*	-0.1	2.1	-0.1
Cc1ccccc1-c1ccc2c(c1)O[C@@H](CN(C)C(=O)Nc1ccc(F)cc1)[C@@H](C)CN([C@H](C)CO)S2(=O)=O	11.8	1.9	1.2	3.2	2.1	0.0
CC(c1nc2ccccc2[nH]1)n1c(-c2ccncc2)nc2ccccc21 (centres undefined)	-0.8	2.1	-1.3	-1.9	x	0.2
SMILES	SIRT5 inh	ERAP1 inh	rRNA inh HTS	S100A4 inh HTS	MLL AF4-AF9 inh	E-sel inducer
O=C(O)c1ccccc1NS(=O)(=O)c1ccc(N/N=C/c2ccc(O)c(O)c2)c([N+](=O)[O-])c1	20.7*	-23.9	-25.2*	2.6	5.4	x
Cc1ccccc1NC(=S)N(Cc1cccs1)C1CCCC1	-6.1	4.4	-24.0*	-5.4	-1.8	-0.2
Cc1cccc(N2CCN(C(=O)CCC(=O)N3Cc4ccccc4Oc4ncccc43)CC2)c1C	5.7	3.1	-25.0	-19.4	47.0*	-0.8
CCn1nnc(NC(=O)c2ccc([N+](=O)[O-])o2)n1	x	-2.2	-23.1*	2.1	-1.6	x
CN(C)CCCN(C(=O)c1ccc(S(=O)(=O)N(C)Cc2ccccc2)cc1)c1nc2c(F)cccc2s1	-4.1	4.7	-32.9*	-3.3	11.4	x
Cc1ccc(S(=O)(=O)N(C)C[C@@H]2OCCCC[C@H](C)Oc3ccc(NC(=O)NC4CCCCC4)cc3C(=O)N([C@@H](C)CO)C[C@H]2C)cc1	9.9	1.9	3.3	-1.1	25.9*	-0.3
OCC1(Cc2ccc(Cl)cc2)CCN(Cc2ccc3nsnc3c2)CC1	-3.0	-3.8	-23.2*	-9.4	3.4	0.1
C[C@H](CO)N1C[C@H](C)[C@@H](CN(C)C(=O)NC2CCCCC2)OCCCC[C@H](C)Oc2ccc(NS(=O)(=O)c3cn(C)cn3)cc2C1=O	-1.5	3.1	0.5	7.8	-0.2	1.0
C[C@@H]1CN([C@H](C)CO)C(=O)c2cc(-c3ccc(C#N)cc3)cnc2O[C@H]1CN(C)Cc1cccnc1	-5.3	-1.9	1.5	7.5	-3.9	-0.1
Cc1ccc(S(=O)(=O)N(C)C[C@@H]2Oc3c(NS(=O)(=O)c4ccc(Cl)cc4)cccc3C(=O)N([C@@H](C)CO)C[C@H]2C)cc1	-3.2	-0.7	-4.5	-5.9	-1.6	49.1*
COc1ccc(NC(=O)C2(C)Cc3c(-c4ccc(C(N)=O)cc4)ccnc3O2)cc1OC (centres undefined)	17.9*	3.6	-0.3	2.2	-0.2	1.1
Cc1noc(C)c1S(=O)(=O)N(C)C[C@@H]1Oc2ccc(NC(=O)Nc3cccc4ccccc34)cc2CC(=O)N([C@@H](C)CO)C[C@@H]1C	-3.0	0.5	-0.5	-21.4	-0.2	0.2
C[C@H](CCC(=O)OCc1cn(CC(=O)c2ccc(O)cc2)nn1)C1CC[C@H]2[C@@H]3CC[C@@H]4C[C@H](O)CC[C@]4(C)[C@H]3C[C@H](O)[C@]12C (some centres undefined)	32.9*	0.7	-6.8	9.2	-3.9	0.1
O=C(C[C@@H]1C=C[C@@H](NC(=O)c2ccncc2)[C@@H](CO)O1)Nc1ccccc1	2.6	-1.0	3.8	1.1	-2.5	1.9
O=C(C[C@H]1C[C@H](C(=O)N2CCOCC2)[C@@]2(CCC3CCCC3)c3[nH]c4cc(-c5ccco5)ccc4c3CCN2C1=O)NCc1ccco1	28.1*	-3.2	x	-18.9	-0.3	x
CCOC1=C/C(=C/c2c(N)n3nc(CC(=O)N4CCCCC4)sc3nc2=O)C=CC1=O	32.1*	4.8	3.6	-1.3	-6.6	x
